Results reported in publication PMC10523135 (RSC Advances, 2023).

Key:
Format in all cases: cell-based
[1] = system: HeLa (human cervical cancer cell line); assay: CCK-8 antiproliferative assay, HeLa; conditions: 48 h, read-out: IC50 (μM) ± SD Hela
Summary of the method: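 HeLa cells were grown in RPMI 1640 with 10% FBS and 1% penicillin/streptomycin at 37 °C, 5% CO2. They were seeded at 5 × 10^4 cells per well and left 24 h. Test compound was diluted from […] DMSO stock into medium, with final DMSO below 0.1%, and exposure lasted 48 h. CCK-8 was then added for 2 h at 37 °C and absorbance read at 450 nm. IC50 came from viability data; experiments were done three times.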

[2] = system: MCF-7 (human breast cancer cell line); assay: CCK-8 antiproliferative assay, MCF-7; conditions: MCF7, 48 h, read-out: IC50 (μM) ± SD MCF-7
[3] = system: A549 (human lung cancer cell line); assay: CCK-8 antiproliferative assay, A549; conditions: A549, 48 h, read-out: IC50 (μM) ± SD A549

Row | IC50 [1] [µM] | IC50 [2] [µM] | IC50 [3] [µM] | SMILES
1 | 8.35 ± 0.47 | > 20 | – | CNC(=O)c1c(C)oc2cc(Oc3ncnc4cc(OC)c(OC)cc34)ccc12 [Fruquintinib]
2 | 1.03 ± 0.33 | – | 3.54 ± 0.25 | O=C(CCCCCCC(=O)Nc1ccccc1)NO [SAHA]
